Measured values published in ChEMBL document CHEMBL3994580, “A novel class of α-glucosidase and HMG-CoA reductase inhibitors from Ganoderma leucocontextum and the anti-diabetic properties of ganomycin I in KK-Ay mice” (Eur J Med Chem, 2017).
Calls of active or inactive are those of the source. The calls are words filed in the database; no cut-off is given here.

Assays:
[1] = Inhibition of baker's yeast alpha-glucosidase using p-nitrophenyl alpha-D-glucopyranoside as substrate preincubated for 10 mins followed by substrate addition measured for 15 mins; set-up: species or system Saccharomyces cerevisiae
Method in brief: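 Baker's yeast α-glucosidase with pNPG, read at 405 nm. Control contained phosphate buffer in place of compound, and blank contained buffer in place of enzyme.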

[2] = Inhibition of alpha-glucosidase in rat small intestinal mucosa assessed as reduction in glucose production using p-nitrophenyl alpha-D-glucopyranoside as substrate measured after 40 mins by glucose oxidase assay
Method in brief: (§1)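 Rat small intestinal mucosa enzyme. Compound in DMSO mixed with substrate (maltose, sucrose or pNPG) and enzyme in 0.1 M phosphate buffer pH 6.9, incubated 40 min. Glucose released measured by glucose oxidase kit at 550 nm. Blank lacked enzyme, control lacked compound. Percent inhibition calculated from blank-corrected OD.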

[3] = molecular target: Sucrase-isomaltase, intestinal (Rattus norvegicus, UniProt P23739); assay: Inhibition of sucrase in rat small intestinal mucosa assessed as reduction in glucose production using sucrose as substrate measured after 40 mins by glucose oxidase assay; method in brief: as §1
[4] = Inhibition of maltase in rat small intestinal mucosa assessed as reduction in glucose production using maltose as substrate measured after 40 mins by glucose oxidase assay; method in brief: as §1
[5] = molecular target: T1, 3-hydroxy-3-methylglutaryl-coenzyme A reductase (Sus scrofa) (UniProt Q1W675); assay: Non-competitive inhibition of HMG-CoA reductase in pig liver microsomes using varying levels of HMG-CoA as substrate preincubated for 5 mins followed by NADPH addition measured after 15 mins by Lineweaver-Burk plot analysis
T1 sequence (whole entry): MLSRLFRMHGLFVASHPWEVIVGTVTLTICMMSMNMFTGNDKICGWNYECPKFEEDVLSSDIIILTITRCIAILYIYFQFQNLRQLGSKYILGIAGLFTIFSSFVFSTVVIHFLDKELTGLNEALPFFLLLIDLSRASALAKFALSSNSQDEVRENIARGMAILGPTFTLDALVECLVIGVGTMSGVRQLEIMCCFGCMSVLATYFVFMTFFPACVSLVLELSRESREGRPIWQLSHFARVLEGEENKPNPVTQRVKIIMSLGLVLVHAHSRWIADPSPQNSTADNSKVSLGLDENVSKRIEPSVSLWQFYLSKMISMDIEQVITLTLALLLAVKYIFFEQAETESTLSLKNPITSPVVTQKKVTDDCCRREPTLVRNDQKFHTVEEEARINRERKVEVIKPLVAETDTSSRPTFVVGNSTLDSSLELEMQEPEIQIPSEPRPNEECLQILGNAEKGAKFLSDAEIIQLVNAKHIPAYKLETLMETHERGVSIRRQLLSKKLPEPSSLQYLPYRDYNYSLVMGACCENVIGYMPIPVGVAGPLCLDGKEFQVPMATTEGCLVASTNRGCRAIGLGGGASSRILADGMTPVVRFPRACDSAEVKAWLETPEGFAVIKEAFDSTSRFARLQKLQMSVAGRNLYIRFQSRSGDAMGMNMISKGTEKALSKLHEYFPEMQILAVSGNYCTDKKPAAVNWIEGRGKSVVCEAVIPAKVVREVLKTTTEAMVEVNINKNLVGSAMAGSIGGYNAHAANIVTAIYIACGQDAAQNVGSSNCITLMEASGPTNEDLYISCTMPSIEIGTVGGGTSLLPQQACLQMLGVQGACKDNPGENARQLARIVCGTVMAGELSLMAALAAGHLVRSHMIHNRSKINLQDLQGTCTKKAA
Method in brief: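 HMG-CoA reductase kinetics: inhibitor at 5 to 20 μM, HMG-CoA at 2, 4, 6 and 8 μM. Initial velocities with and without inhibitor analysed by Lineweaver-Burk double-reciprocal plots.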

Mus musculus [6] = assay: Acute toxicity in mouse assessed as mortality up to […], po up to 14 days; type: organism-based; conditions: in vivo, 336 h
Mus musculus [7] = assay: Antidiabetic activity in KK-Ay diabetic mouse model assessed as reduction in blood glucose level after 4 hrs fasting at 1 to 5 mg/kg/day administered via oral gavage once daily measured on day 3 post dose; type: functional, organism-based
Method in brief: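 KK-Ay mice on high-fat diet, gavaged once daily (1 or 5 mg/kg; rosiglitazone 10 mg/kg). Blood glucose monitored sequentially after 4 h fasting. Mean ± SEM, n = 8, compared with the KK-Ay model group.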

Mus musculus [8] = assay: Antidiabetic activity in KK-Ay diabetic mouse model assessed as reduction in free diet blood glucose level at 1 to 5 mg/kg/day administered via oral gavage once daily measured on day 3 post dose; type: functional, organism-based
Method in brief: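 Non-fasted (free diet) blood glucose was tracked serially in high-fat-fed KK-Ay mice given daily gavage doses (1 or 5 mg/kg; rosiglitazone 10 mg/kg). Mean ± SEM, n = 8.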

Mus musculus [9] = assay: Toxicity in KK-Ay diabetic mouse model assessed as changes in body weight at 1 to 5 mg/kg/day administered via oral gavage once daily measured every 3 days during first two weeks of compound dosing; type: organism-based; conditions: in vivo, 72 h
Method in brief: (§2)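 In high-fat-fed KK-Ay mice gavaged once daily for 21 days, individual body weight and cage food consumption were recorded every 3 days. Mean ± SEM, n = 8.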

Mus musculus [10] = assay: Toxicity in KK-Ay diabetic mouse model assessed as decrease in body weight at 1 to 5 mg/kg/day administered via oral gavage once daily measured every 3 days post two weeks of compound treatment; type: organism-based; conditions: in vivo, 72 h; method in brief: as §2
Mus musculus [11] = assay: Antidiabetic activity in KK-Ay diabetic mouse model assessed as reduction in blood glucose level at 1 to 5 mg/kg/day administered via oral gavage once daily for 21 days by oral sucrose tolerance test; type: functional, organism-based
Method in brief: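 Oral sucrose tolerance test on day 20 of once-daily gavage treatment in high-fat-fed KK-Ay mice. Blood glucose followed over time, and the AUC was calculated. Mean ± SEM, n = 8.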

Mus musculus [12] = assay: Hypolipidemic activity in KK-Ay diabetic mouse model assessed as reduction in serum total cholesterol level at 1 to 5 mg/kg/day administered via oral gavage once daily for 21 days; type: functional, organism-based
Method in brief: (§3)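 Male KK-Ay mice (8 weeks old) on high-fat diet with water ad libitum, dosed by gavage once daily for 21 days (1 or 5 mg/kg test; rosiglitazone 10 mg/kg); female C57BL/6J mice as normal controls. Blood collected at study end. Serum lipids, insulin and glucose measured per cited method. ISI calculated from fasting blood glucose and fasting insulin. Mean ± SEM, n = 7-8.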

Mus musculus [13] = assay: Decrease in serum AST level in KK-Ay diabetic mouse model at 1 to 5 mg/kg/day administered via oral gavage once daily for 21 days; type: functional, organism-based; method in brief: as §3
Mus musculus [14] = assay: Decrease in size of adipocytes in abdominal white adipose tissue in KK-Ay diabetic mouse model at 5 mg/kg/day administered via oral gavage once daily for 21 days by haematoxylin and eosin staining based microscopic or morphometric method; type: functional, organism-based
Method in brief: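 At study end, liver and abdominal white adipose tissue were fixed in 10% formaldehyde PBS (pH 7.4), paraffin-embedded, sectioned and stained with haematoxylin/eosin. Sections were assessed by microscopy or morphometry at 20×.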

Mus musculus [15] = assay: Acute toxicity in mouse assessed as coma up to 3 g/kg, po up to 14 days; conditions: in vivo, 336 h
Mus musculus [16] = assay: Acute toxicity in mouse assessed as effect on sleep up to 3 g/kg, po up to 14 days; conditions: in vivo, 336 h
Mus musculus [17] = assay: Acute toxicity in mouse assessed as effect on physical activity up to 3 g/kg, po up to 14 days; conditions: in vivo, 336 h

Sucrase-isomaltase, intestinal, sequence (P23739 1-1013 limits assumed): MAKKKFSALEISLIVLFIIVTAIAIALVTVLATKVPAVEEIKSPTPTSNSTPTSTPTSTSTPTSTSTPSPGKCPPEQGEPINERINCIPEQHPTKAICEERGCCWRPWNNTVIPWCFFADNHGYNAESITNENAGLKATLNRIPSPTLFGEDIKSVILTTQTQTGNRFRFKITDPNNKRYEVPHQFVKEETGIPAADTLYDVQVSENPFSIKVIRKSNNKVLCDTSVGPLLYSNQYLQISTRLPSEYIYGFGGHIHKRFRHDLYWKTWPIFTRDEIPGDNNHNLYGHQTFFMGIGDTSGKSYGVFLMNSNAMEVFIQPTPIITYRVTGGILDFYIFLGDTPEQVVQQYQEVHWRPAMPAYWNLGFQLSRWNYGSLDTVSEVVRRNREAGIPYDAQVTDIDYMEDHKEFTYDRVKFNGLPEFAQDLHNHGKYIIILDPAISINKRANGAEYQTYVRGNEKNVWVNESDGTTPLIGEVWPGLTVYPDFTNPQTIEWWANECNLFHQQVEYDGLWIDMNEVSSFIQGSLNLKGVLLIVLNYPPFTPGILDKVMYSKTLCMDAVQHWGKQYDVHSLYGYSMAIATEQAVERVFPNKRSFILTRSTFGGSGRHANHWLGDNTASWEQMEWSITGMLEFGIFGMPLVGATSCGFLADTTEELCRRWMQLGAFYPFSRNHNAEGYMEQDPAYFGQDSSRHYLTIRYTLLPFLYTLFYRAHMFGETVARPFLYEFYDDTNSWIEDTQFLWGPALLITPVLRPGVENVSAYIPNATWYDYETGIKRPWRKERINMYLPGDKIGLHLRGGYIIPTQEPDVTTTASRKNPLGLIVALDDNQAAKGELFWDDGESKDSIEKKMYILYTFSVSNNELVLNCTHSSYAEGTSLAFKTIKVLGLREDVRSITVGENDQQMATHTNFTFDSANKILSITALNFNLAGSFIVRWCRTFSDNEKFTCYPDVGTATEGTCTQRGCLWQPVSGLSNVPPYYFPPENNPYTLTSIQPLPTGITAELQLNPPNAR
Sucrase-isomaltase, intestinal, sequence (P23739 1014-1841 limits assumed): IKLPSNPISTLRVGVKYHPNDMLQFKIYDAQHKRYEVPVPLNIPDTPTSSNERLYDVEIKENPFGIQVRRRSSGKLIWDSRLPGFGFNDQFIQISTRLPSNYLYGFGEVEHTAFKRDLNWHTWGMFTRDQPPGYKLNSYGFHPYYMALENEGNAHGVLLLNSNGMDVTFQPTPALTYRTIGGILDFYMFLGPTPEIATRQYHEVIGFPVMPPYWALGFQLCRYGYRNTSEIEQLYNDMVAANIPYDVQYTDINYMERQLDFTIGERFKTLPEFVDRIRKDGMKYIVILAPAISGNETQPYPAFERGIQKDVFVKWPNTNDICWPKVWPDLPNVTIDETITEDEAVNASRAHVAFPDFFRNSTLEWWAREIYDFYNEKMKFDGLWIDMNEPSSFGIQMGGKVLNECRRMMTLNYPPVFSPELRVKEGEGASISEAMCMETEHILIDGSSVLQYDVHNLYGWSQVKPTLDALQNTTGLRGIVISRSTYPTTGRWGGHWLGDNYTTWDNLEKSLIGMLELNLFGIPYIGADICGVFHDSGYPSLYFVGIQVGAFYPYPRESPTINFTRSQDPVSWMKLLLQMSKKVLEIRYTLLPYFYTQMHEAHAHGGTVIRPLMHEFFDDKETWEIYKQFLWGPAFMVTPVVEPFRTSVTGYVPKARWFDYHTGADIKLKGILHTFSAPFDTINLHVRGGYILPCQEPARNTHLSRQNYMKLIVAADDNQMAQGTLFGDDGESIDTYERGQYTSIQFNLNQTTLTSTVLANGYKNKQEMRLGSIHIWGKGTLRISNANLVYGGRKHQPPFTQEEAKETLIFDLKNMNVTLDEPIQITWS

`CC(C)=CCC/C(C)=C/CCC1=C[C@H](c2cc(O)ccc2O)OC1=O` showed an IC50 [1] of 300 nM, an IC50 [2] of 400 nM and an IC50 [3] of 67.6 µM. For the same compound, the IC50 [4] was 3.6 µM, the inhibition [5] was “Active” and the Activity (Mus musculus [6]) was “Non-Toxic”. The Activity (Mus musculus [7]) was “Active”, the Activity (Mus musculus [8]) was “Active” and the Activity (Mus musculus [9]) was “Non-Toxic”. For the same compound, the Activity (Mus musculus [10]) was “Toxic”, the Activity (Mus musculus [11]) was “Active” and the Activity (Mus musculus [12]) was “Active”. For the same compound, the Activity (Mus musculus [13]) was “Active”, the Activity (Mus musculus [14]) was “Active” and the Activity (Mus musculus [15]) was “Non-Toxic”. The Activity (Mus musculus [16]) was “Non-Toxic” and the Activity (Mus musculus [17]) was “Non-Toxic”.
